Reference: ChEMBL document CHEMBL3352243, “Ligand-based virtual screening identifies a family of selective cannabinoid receptor 2 agonists” (Bioorg Med Chem, 2015)
Converted amounts (≈) assume the structure as drawn. One block for each compound: values may come before it.

Columns and labels:
Cannabinoid receptor 2 [1] = target: T1, Cannabinoid receptor 2 (Homo sapiens, UniProt P34972); assay: Agonist activity at human CB2R expressed in CHO cells assessed as reduction in forskolin-induced cAMP accumulation by beta-galactosidase based complementation immunoassay; assay type: functional, cell-based
Method in brief: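 hCB2R CHO-K1 cells plated overnight at 37 °C, 5% CO2; anti-cAMP antibody added, then compound (final 0.2% DMSO) with 20 μM forskolin for 30 min at 37 °C. Lysis/substrate 1 h, then EA detection reagent 3 h at room temperature; luminescence read and normalised to forskolin+solvent wells (100%). EC50 by 4-parameter nonlinear fit of pooled 3–4 independent experiments.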
Target sequence in this assay (P34972 whole entry): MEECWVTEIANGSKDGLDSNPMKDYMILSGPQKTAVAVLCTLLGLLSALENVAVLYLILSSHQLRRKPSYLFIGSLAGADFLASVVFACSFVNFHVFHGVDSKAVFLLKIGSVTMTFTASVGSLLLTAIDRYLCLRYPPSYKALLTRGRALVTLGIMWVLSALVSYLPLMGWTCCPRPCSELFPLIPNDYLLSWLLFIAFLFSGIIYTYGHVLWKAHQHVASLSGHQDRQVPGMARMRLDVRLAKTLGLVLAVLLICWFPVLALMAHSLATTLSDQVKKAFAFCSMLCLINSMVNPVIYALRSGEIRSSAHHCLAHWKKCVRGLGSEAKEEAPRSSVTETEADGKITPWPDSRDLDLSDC

Liver = assay: Half life in mouse liver microsomes in presence of NADPH by LC-MS/MS method; assay type: ADME
Method in brief: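 Mouse liver microsomes incubated with compound at 37 °C with NADPH. Reactions stopped with methanol containing internal standard, centrifuged, supernatant analysed by LC–MS/MS.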

Cannabinoid receptor 2 [2] = target: T1, Cannabinoid receptor 2; assay: Agonist activity at human CB2R expressed in CHO cells assessed as reduction in forskolin-induced cAMP accumulation at 3 uM by beta-galactosidase based complementation immunoassay; assay type: functional, cell-based; set-up: reference not given here
Method in brief: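 CHO-K1 cells expressing hCB2R, 15,000 per well, incubated overnight at 37 °C, 5% CO2, then anti-cAMP antibody added. Test agent at single concentration with 20 μM forskolin (0.2% DMSO final), 30 min at 37 °C. Lysis/substrate 1 h, then EA reagent 3 h, both at rt in the dark; luminescence read and expressed as % of forskolin+solvent control wells.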
Target sequence in this assay (P34972 whole entry): as above

Cannabinoid receptor 2 [3] = target: T1, Cannabinoid receptor 2; assay: Agonist activity at human CB2R expressed in CHO cells assessed as reduction in forskolin-induced cAMP accumulation at 1 uM by beta-galactosidase based complementation immunoassay; set-up: reference not given here
Target sequence in this assay (P34972 whole entry, looked up): as the sequence (P34972 whole entry) above

Cannabinoid receptor 2 [4] = target: T1, Cannabinoid receptor 2; assay: Displacement of [3H]WIN-55212-2 from human CB2R expressed in CHO cells; assay type: cell-based
Method in brief: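 Membranes from CHO cells expressing hCB2R incubated with test compound and tritiated WIN-55212 (0.8 nM), 2 h, 37 °C. Non-specific binding defined with 5 μM WIN-55212. Scintillation counting of bound ligand; Ki via Cheng–Prusoff with radioligand Kd; duplicate.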
Target sequence in this assay (P34972 whole entry): as above

Cannabinoid receptor 1 = Cannabinoid receptor 1 (Homo sapiens, UniProt P21554); assay: Displacement of [3H]CP55940 from human CB1R expressed in CHO cells; assay type: cell-based
Chain of Cannabinoid receptor 1 (P21554 whole entry): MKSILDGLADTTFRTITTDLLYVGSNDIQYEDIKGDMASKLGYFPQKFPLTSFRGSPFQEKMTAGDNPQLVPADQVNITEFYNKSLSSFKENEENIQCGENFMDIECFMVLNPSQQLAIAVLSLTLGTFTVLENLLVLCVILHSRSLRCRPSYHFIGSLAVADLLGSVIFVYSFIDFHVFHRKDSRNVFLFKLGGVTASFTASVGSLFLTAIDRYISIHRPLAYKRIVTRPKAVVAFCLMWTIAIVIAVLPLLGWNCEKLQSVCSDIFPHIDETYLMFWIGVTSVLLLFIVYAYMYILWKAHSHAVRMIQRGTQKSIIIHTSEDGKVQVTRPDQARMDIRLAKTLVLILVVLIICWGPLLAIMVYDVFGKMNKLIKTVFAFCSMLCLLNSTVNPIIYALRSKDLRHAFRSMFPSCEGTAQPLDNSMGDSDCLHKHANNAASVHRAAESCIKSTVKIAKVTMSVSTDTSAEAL
Method in brief: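 Membranes from CHO cells expressing hCB1R incubated with test compound and [3H]CP 55,940 (0.5 nM) for 2 h at 37 °C. Non-specific binding defined with 10 μM WIN-55212. Bound radioligand measured by scintillation counting. Ki from Cheng–Prusoff using radioligand Kd; run in duplicate.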

[5] = Aqueous kinetic solubility of the compound at pH 7 at 37 degC by turbidimetric assay; assay type: physicochemical; details: read-out: Kinetic_solubility
Method in brief: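 Turbidimetric method: DMSO dilutions added to phosphate-buffered saline pH 7.4 at final 1, 3, 10, 30, 100 μM (1% DMSO), 7 replicates per concentration. Incubated 2 h at 37 °C, then absorbance read at 620 nm. Value is the mid-point of the precipitation range between upper and lower solubility limits.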

Structure (SMILES): N#Cc1ccccc1CSc1nnc2c3ccccc3n(C(=O)C3CC3)c2n1
- EC50 (Cannabinoid receptor 2 [1]): 181 nM
- t1/2 (Liver): < 5 min

- Activity (Cannabinoid receptor 2 [2]): 119%
- Activity (Cannabinoid receptor 2 [3]): 98.2%
Structure (SMILES): CCCCCCSC1=C(C#N)C(c2ccccc2Cl)NC(=O)N1 (stereo not given)

- Activity (Cannabinoid receptor 2 [2]): 117%
- Activity (Cannabinoid receptor 2 [3]): 105%
Structure (SMILES): CCCCCCSC1=C(C#N)C(c2cccc(Cl)c2)NC(=O)N1 (stereo not given)

- EC50 (Cannabinoid receptor 2 [1]): > 3000 nM
Structure (SMILES): N#Cc1ccccc1CSc1nnc2c3ccccc3n(C(=O)c3ccc(F)cc3C(F)(F)F)c2n1

Structure (SMILES): N#Cc1ccccc1CSc1nnc2c3ccccc3n(CC3CCCCC3)c2n1
- EC50 (Cannabinoid receptor 2 [1]): 270 nM
- t1/2 (Liver): < 5 min

- EC50 (Cannabinoid receptor 2 [1]): > 3000 nM
Structure (SMILES): Cc1ccc(-c2cccc3[nH]c4nc(SCc5ccccc5C#N)nnc4c23)cc1

- Activity (Cannabinoid receptor 2 [2]): 114%
- Activity (Cannabinoid receptor 2 [3]): 121%
Structure (SMILES): CCCCCCSC1=C(C#N)C(c2ccc(F)cc2)NC(=O)N1 (stereo not given)

- EC50 (Cannabinoid receptor 2 [1]): > 3000 nM
Structure (SMILES): Cc1ccc(S(=O)(=O)n2c3ccccc3c3nnc(SCc4ccccc4C#N)nc32)cc1

- Activity (Cannabinoid receptor 2 [2]): 138%
- Activity (Cannabinoid receptor 2 [3]): 108%
Structure (SMILES): CCCCCCSC1=C(C#N)C(c2ccc(Cl)cc2)NC(=O)N1 (stereo not given)

- Activity (Cannabinoid receptor 2 [2]): 85.3%
- Activity (Cannabinoid receptor 2 [3]): 76.7%
Structure (SMILES): CC(C)CCSc1nc(N)c2c3c(sc2n1)COC(C)(C)C3

Structure (SMILES): O=[N+]([O-])c1ccccc1CSc1nnc2c(n1)[nH]c1cccc(Br)c12
- EC50 (Cannabinoid receptor 2 [1]): 37 nM

Structure (SMILES): CCn1c2ccccc2c2nnc(SCc3ccccc3C#N)nc21
- EC50 (Cannabinoid receptor 2 [1]): 674 nM

Structure (SMILES): CCCCCCCC1C(=O)NC(=S)N(c2ccccc2)C1=O (stereo not given)
- Activity (Cannabinoid receptor 2 [2]): 98.1%
- Activity (Cannabinoid receptor 2 [3]): 111%

- EC50 (Cannabinoid receptor 2 [1]): > 3000 nM
Structure (SMILES): Fc1ccc(CSc2nnc3c(n2)[nH]c2ccccc23)cc1

- EC50 (Cannabinoid receptor 2 [1]): > 3000 nM
Structure (SMILES): c1ccc2c(c1)[nH]c1nc(SCC3CCCCC3)nnc12

Structure (SMILES): N#Cc1ccccc1CSc1nnc2c3ccccc3n(C(=O)C3CCCC3)c2n1
- EC50 (Cannabinoid receptor 2 [1]): 49 nM
- Ki (Cannabinoid receptor 2 [4]): 320 nM
- Ki (Cannabinoid receptor 1): > 60000 nM

Structure (SMILES): N#Cc1ccccc1CSc1nnc2c3ccccc3n(C(=O)c3ccc(OC(F)(F)F)cc3)c2n1
- EC50 (Cannabinoid receptor 2 [1]): 73 nM
- Ki (Cannabinoid receptor 2 [4]): 380 nM
- Ki (Cannabinoid receptor 1): > 60000 nM

- EC50 (Cannabinoid receptor 2 [1]): > 3000 nM
Structure (SMILES): N#Cc1ccccc1CSc1nnc2c(n1)[nH]c1c(Br)cccc12

- EC50 (Cannabinoid receptor 2 [1]): > 3000 nM
Structure (SMILES): Fc1cccc(F)c1CSc1nnc2c(n1)[nH]c1ccccc12

- EC50 (Cannabinoid receptor 2 [1]): > 3000 nM
Structure (SMILES): Clc1cccc(CSc2nnc3c(n2)[nH]c2ccccc23)c1

Structure (SMILES): N#Cc1ccccc1CSc1nnc2c3ccccc3n(C(=O)c3ccno3)c2n1
- EC50 (Cannabinoid receptor 2 [1]): 19 nM
- Ki (Cannabinoid receptor 2 [4]): 450 nM
- Ki (Cannabinoid receptor 1): > 60000 nM
- solubility kinetic [5]: 6.5 µM (≈ 2.68 µg/mL)

- EC50 (Cannabinoid receptor 2 [1]): > 3000 nM
Structure (SMILES): CCOC(=O)c1ccccc1CSc1nnc2c(n1)[nH]c1ccccc12

Structure (SMILES): N#Cc1ccccc1CSc1nnc2c3ccccc3n(C(=O)c3ccc(F)cc3)c2n1
- EC50 (Cannabinoid receptor 2 [1]): 57 nM

Structure (SMILES): N#Cc1ccccc1CSc1nnc2c3ccccc3n(C(=O)c3ccco3)c2n1
- EC50 (Cannabinoid receptor 2 [1]): 46 nM
- Ki (Cannabinoid receptor 2 [4]): 490 nM
- Ki (Cannabinoid receptor 1): > 10000 nM

- Activity (Cannabinoid receptor 2 [2]): 98.4%
- Activity (Cannabinoid receptor 2 [3]): 111%
Structure (SMILES): CCC1(C)Cc2c(sc3nc(SCCC(C)C)nc(N)c23)CO1 (stereo not given)

- EC50 (Cannabinoid receptor 2 [1]): > 3000 nM
Structure (SMILES): CN(C)c1ccc(C(=O)n2c3ccccc3c3nnc(SCc4ccccc4C#N)nc32)cc1

- EC50 (Cannabinoid receptor 2 [1]): > 3000 nM
Structure (SMILES): Clc1ccccc1CSc1nnc2c(n1)[nH]c1ccccc12

Structure (SMILES): COC(=O)CCC(=O)n1c2ccccc2c2nnc(SCc3ccccc3C#N)nc21
- EC50 (Cannabinoid receptor 2 [1]): 48 nM
- Ki (Cannabinoid receptor 2 [4]): 360 nM
- Ki (Cannabinoid receptor 1): > 60000 nM
- solubility kinetic [5]: 3.75 µM (≈ 1.62 µg/mL)

Structure (SMILES): N#Cc1ccccc1CSc1nnc2c(n1)[nH]c1cccc(-c3ccsc3)c12
- EC50 (Cannabinoid receptor 2 [1]): 1760 nM

- Activity (Cannabinoid receptor 2 [2]): 44.3%
- Activity (Cannabinoid receptor 2 [3]): 47.8%
Structure (SMILES): CCCCSc1nnc2c(n1)OC(CC)Nc1ccccc1-2 (stereo not given)

Structure (SMILES): N#Cc1ccccc1CSc1nnc2c3ccccc3n(S(=O)(=O)c3ccccc3)c2n1
- EC50 (Cannabinoid receptor 2 [1]): 76 nM
- t1/2 (Liver): < 5 min

Structure (SMILES): N#Cc1ccccc1CSc1nnc2c(n1)[nH]c1cccc(C3CC3)c12
- EC50 (Cannabinoid receptor 2 [1]): 231 nM

Structure (SMILES): O=C(O)c1ccccc1CSc1nnc2c(n1)[nH]c1ccccc12
- EC50 (Cannabinoid receptor 2 [1]): 2180 nM

- EC50 (Cannabinoid receptor 2 [1]): > 3000 nM
Structure (SMILES): Clc1ccc(CSc2nnc3c(n2)[nH]c2ccccc23)cc1

Structure (SMILES): O=[N+]([O-])c1ccc(CSc2nnc3c(n2)[nH]c2ccccc23)cc1
- EC50 (Cannabinoid receptor 2 [1]): 617 nM

Structure (SMILES): N#Cc1ccccc1CSc1nnc2c3ccccc3n(CC3CC3)c2n1
- EC50 (Cannabinoid receptor 2 [1]): 144 nM
- t1/2 (Liver): < 5 min
